Assay results taken from PubChem BioAssay AID493196 (Broad Institute, 2011).
Inconclusive results are not listed. Calls of active or inactive are those of the source.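 The calls were made as follows: active = every repeat test active, with falling signal and half-maximal dose at most ten times the top dose; inconclusive = repeat tests disagree, or a weak flat or poor fit; inactive = all tests inactive, including signal shifting the wrong way.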

System: not listed separately
Test: cytotoxicity in control HMLE_sh_eGFP cells, dose response, counter-screen for breast cancer stem cell project, cell-based, luminescence, dry powder, set 3 (AID 493196)
Conditions: HMLE_sh_eGFP viability, CellTiter-Glo luminescence, 72 h; at 19.5 µM (top of the series)
How it was run: (§1)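 Assay system – HMLE_sh_eGFP counterscreen cell line · Quantity – 2000 cells per well · Buffer or medium – serum-free CSC screening medium · Schedule – ≥4 h attachment, ~70–74 h exposure, 37 °C, 5% CO2 · Detection – CellTiter-Glo luminescence · Control set – DMSO neutral control, 160 µM puromycin positive control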

Row | SMILES | activity change, negative = cytotoxic
1 | O=C(c1ccccc1)c1coc2ccc(O)c(Br)c12 | 1.2% (inactive)

System: HMLE_sh_eGFP viability, CellTiter-Glo luminescence, 72 h
Test: as above
Conditions: not given
How it was run: as §1

Row | SMILES | AC50 [µM]
2 | CCCCCCc1cc2cc(S(=O)(=O)c3ccc(Cl)cc3)c(=O)oc2cc1O | 0.965
3 | CCN1C(=O)/C(=C\N2CCN(c3cccc(Cl)c3)CC2)SC1=S | 11.8
4 | Nc1cc(Cl)ccc1Oc1ccc2ccccc2c1 | 9.73
5 | Cc1onc(-c2ccccc2)c1C(=O)Nc1sc2c(c1C#N)CCC(C)C2 (stereo not drawn) | 6.9
6 | O=C1NC(=Nc2ccc(Cl)cc2)SC1Cc1cccc(Cl)c1Cl (stereo not drawn) | 14.5
7 | CC(C)(C)c1ccc2c(c1)OC(C(=O)NN=Cc1ccc[nH]1)CO2 (mixture of isomers) | 19.6
8 | Cc1ccc2nc(NC(=O)c3cccc(-c4cc5ccccc5oc4=O)c3)sc2c1 | 1.85
9 | CC(=O)c1cccc(NS(=O)(=O)c2cc(-c3cnc(C4CC4)o3)ccc2C)c1 | 2.67
10 | C/C(=N\NC(=O)c1cc(-c2cccc([N+](=O)[O-])c2)n[nH]1)c1ccccc1O | 3.52
11 | O=C(Nc1ccccc1N1CCCC1)c1cccc(-c2cc3ccccc3oc2=O)c1 | 7.97
12 | CN(c1ccccc1)S(=O)(=O)c1ccc(-c2ccccc2)cc1 | 14.4
13 | COC(=O)c1c(NC(=O)c2ccccc2)sc2c1CC(C)(C)OC2 | 13.4
